Shown are actives, neighbours in structure and some others; about 2.2% of the full set was active somewhere.
PDI inh: PDI (human) enzyme inhibition. 350,000 tested, 0.052% active. inhibition, % at 10 µM. PDI insulin aggregation turbidity, A650, 90 min. P07237;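 active = mean inhibition across replicates of 30% or more, whatever share of single replicates reach that level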
Ecoli rRNA inh: selective bacterial rRNA inhibition in E. coli. GFP signal change (wild-type ribosome), % (test concentration not listed). 350,000 tested, 1.6% active. E. coli WT GFP vs humanized-ribosome RFP mutants, fluorescence, 24 h; hits give low values; DMSO median 0, no signal -100;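 active = significant combined selectivity score with lowered wild-type GFP, culture density cut under 30%, mutant RFP and density less affected; inactive = any of these conditions unmet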
ERp5 block: inhibitors of human ERp5; AID 651711; ERp5 insulin aggregation, absorbance 650 nm, 90 min; Q15084; 350,000 tested, 0.05% active; inhibition, % at 9.99 µM;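 active = mean replicate inhibition above about 25%, with every replicate also reaching it, limit read from the data, passing the limit was not always enough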
Target sequence (Q15084 whole entry, looked up): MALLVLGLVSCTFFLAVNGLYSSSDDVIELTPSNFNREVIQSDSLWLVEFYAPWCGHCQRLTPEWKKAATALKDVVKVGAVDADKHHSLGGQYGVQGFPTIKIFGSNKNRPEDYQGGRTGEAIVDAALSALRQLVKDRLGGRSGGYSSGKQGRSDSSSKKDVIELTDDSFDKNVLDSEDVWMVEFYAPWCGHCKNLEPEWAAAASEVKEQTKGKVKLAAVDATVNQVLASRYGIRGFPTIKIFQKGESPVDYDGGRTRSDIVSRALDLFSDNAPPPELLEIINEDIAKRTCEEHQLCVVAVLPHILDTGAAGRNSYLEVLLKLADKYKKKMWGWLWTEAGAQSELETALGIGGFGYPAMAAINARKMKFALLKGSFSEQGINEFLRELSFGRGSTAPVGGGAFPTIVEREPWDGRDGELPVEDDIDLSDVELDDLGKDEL
HIV Env fusion: HIV envelope-mediated fusion inhibition; inhibition, % at 12.3 µM; 360,000 tested, 1.1% active; AID 651610; HeLa-JRFL Env/CEM21 cell fusion, luciferase;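 active = mean replicate inhibition score of at least 50 and every replicate individually at or above 50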;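 also: 0% = plate neutral controls and 100% = maraviroc near 300 nM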
FN deposition inh: fibronectin deposition inhibition. 350,000 tested, 0.086% active. AH1F fibroblasts, Alexa488-fibronectin deposition fluorescence, overnight. inhibition, % at 12.6 µM;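 active = mean inhibition across replicates of 30% or more, regardless of how many single replicates reach that level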;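 also: positive control wells lacked labelled fibronectin entirely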
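Material: AH1F fibroblasts assembling fluorescent fibronectin matrix; amount: 10000 AH1F cells/well; medium: DMEM, 2% serum; reagent: Alexa488-fibronectin, 24 nM final in well; dosing: single compound dose, delivered by pin transfer; incubation: 1 h adhesion, overnight exposure; detection: fluorescence after three HBSS washes, excitation 485 nm, emission 525 nm; measure: fibronectin deposition inhibition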
PvdQ inh: blocks Pseudomonas aeruginosa PvdQ acylase activity. inhibition, % at 10 µM. purified PvdQ acylase, fluorescence plate reader. 340,000 tested, 0.063% active; in the data active = inhibition above about 30%, passing the limit was not always enough;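 also: 0% = vehicle neutral wells and 100% = reference inhibitor wells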
The depositor's hits bear a star; ? = inconclusive; / = no result shown; ! = a repeat was not active; [ ] = dose if it differs, or a comment.

SMILES	PDI inh	Ecoli rRNA inh	ERp5 block	HIV Env fusion	FN deposition inh	PvdQ inh
COC(=O)CCN(Cc1ccccc1)S(=O)(=O)c1ccccc1Br	8.8	-9.1	-2.0	17.3	-14.5	-12.9
O=C(c1cccc(S(=O)(=O)N2CCN(c3ccccc3)CC2)c1)N1CCCC(C(F)(F)F)C1 (configuration not stated)	-3.1	-6.0	5.6	71.0*	0.9	-14.4
O=[N+]([O-])c1ccccc1C=NNC(=S)NN=Cc1ccccc1[N+](=O)[O-]	-2.9	-20.4*	-3.3	-72.5	/	-14.0
CN1CCN(C2Cc3ccc(F)cc3Sc3cc(F)c(Cl)cc32)CC1 (configuration not stated)	6.9	-42.5*	-1.8	23.9	7.6	-9.8
Cc1ccc(C(=O)CC(=O)c2cccc(F)c2)c(O)c1	7.7	/	/	61.4*	-13.3	5.3
Cc1noc(C)c1S(=O)(=O)Nc1ccc2c(c1)CC(=O)N([C@H](C)CO)C[C@@H](C)[C@@H](CN(C)CC1CC1)O2	/	2.4	-1.0	-13.1[16.7 µM]	/	/
O=S(=O)(NCC[C@@H]1CC[C@@H](NS(=O)(=O)c2ccccc2Cl)[C@@H](CO)O1)c1ccc(Cl)cc1	/	-1.2	-1.4	-3.9[16.7 µM]	/	/
Cc1ccc(C(=O)c2coc3cc([N+](=O)[O-])c(O)c([N+](=O)[O-])c23)cc1	-8.7	-48.3*	0.7	-7.5	3.0	16.9
CO[C@@H]1CN(C)C(=O)c2cc(NS(C)(=O)=O)ccc2OC[C@H](C)N(C(=O)CN(C)C)C[C@@H]1C	/	0.3	-0.8	-8.1[16.7 µM]	13.7	/
C[C@H](CO)N1C[C@H](C)[C@H](CN(C)C(=O)Nc2ccc(C(F)(F)F)cc2)OCc2cnnn2CCCC1=O	2.1	-11.3*!	3.7	2.1	6.1	/
COc1cccc(/C=C/C(=O)Nc2ccc3nc4n(c(=O)c3c2)CCCC4)c1OC	-0.1	-22.7*	4.2	10.7	8.6	15.1
C[C@@H]1CN([C@H](C)CO)C(=O)c2cc(NC(=O)CCCCCC(=O)Nc3ccccc3N)ccc2O[C@@H]1CN(C)S(=O)(=O)c1ccccc1	/	-1.8	0.7	/	/	/
COc1ccc(S(=O)(=O)N(C)C[C@@H]2Oc3ccc(NC(=O)Cn4cnnn4)cc3CC(=O)N([C@H](C)CO)C[C@@H]2C)cc1	/	4.1	13.0	90.4*[16.7 µM]	/	/
CC(OC(=O)Cc1ccc(F)cc1)C(=O)NCc1ccc2c(c1)OCO2 (configuration not stated)	6.6	-4.2	-6.1	-4.9	2.1	-13.7
Cc1cccc(C(=O)Oc2c(Br)cc(Br)cc2/C=N/NC(=O)c2ccncc2)c1	7.6	-3.8	2.3	39.3	-9.8	-10.6
CC(=O)N1CC(C)Sc2ccc(S(=O)(=O)NCCc3ccccc3)cc21 (configuration not stated)	1.3	-25.4*	0.3	-3.2	4.3	4.5
Cc1[nH]n(-c2ccccc2)c(=O)c1N=Nc1ccc(F)cc1	-1.1	5.6	-0.1	9.6	2.8	-8.4
O=C(Nc1ccc(F)cc1)N1CCc2ccccc2C1	-1.3	-14.1	?	12.4	-3.0	-25.9
Cc1cccc(NC(=O)c2cc3n(n2)C(C(F)(F)F)CC(c2ccc4c(c2)OCO4)N3)c1 (configuration not stated)	5.0	/	/	106.2*	-5.1	4.2
CNC(=O)C[C@H]1CC[C@H]2[C@@H](COC[C@@H](O)CN2C(=O)c2ccc3c(c2)OCO3)O1	/	0.7	-3.2	/	8.5	/
COc1ccc(NC(=O)c2oc3ccccc3c2NC(=O)C2CCCO2)cc1OC (configuration not stated)	4.8	-36.8*	1.4	4.2	/	9.0
C[C@@H]1CCCCO[C@H](CN(C)C(=O)Cc2ccccc2)[C@@H](C)CN([C@H](C)CO)C(=O)c2cc(NC(=O)NC3CCCCC3)ccc2O1	/	1.1	/	-22.1[16.7 µM]	/	/
S=c1[nH]nc(C(c2ccccc2)C2CCCCC2)o1 (configuration not stated)	-2.9	-27.0*	0.9	-26.5	2.1	-3.7
Cc1cc(C(=O)CSc2ncnc3ccccc23)c(C)n1C1CC1	9.7	10.2	6.8	-6.7	-0.8	6.3
C[C@@H]1CN([C@@H](C)CO)C(=O)c2cc(NC(=O)Nc3ccccc3)ccc2O[C@@H](C)CCCCO[C@@H]1CN(C)C(=O)C1CCCCC1	/	1.0	1.7	4.4[16.7 µM]	-3.3	/
SMILES	PDI inh	Ecoli rRNA inh	ERp5 block	HIV Env fusion	FN deposition inh	PvdQ inh
CC(=O)N1CC2(C1)[C@@H](c1ccc(-c3ccc(C#N)cc3)cc1)[C@H](CO)N2C(=O)C1CC1	/	-3.5	-5.4	/	/	/
C[C@@H]1CN([C@H](C)CO)C(=O)c2cc(-c3cncnc3)cnc2O[C@H]1CN(C)C(=O)CN1CCOCC1	/	6.4	-2.0	/	-7.6	/
O=C(c1ccc2c(c1)OCO2)C1CCCN(Cc2cn[nH]c2-c2ccccc2)C1 (configuration not stated)	-9.5	-1.4	-2.2	12.0	-22.8	-10.2
CCOC(=O)CC1(c2ccc(OC)c(OC)c2)C(=O)c2ccccc2C1=O	-6.1	-26.9*	-2.8	10.6	11.4	-14.1
O=C(CN(Cc1ccccc1)S(=O)(=O)c1ccccc1)N/N=C/c1ccccc1[N+](=O)[O-]	1.6	-18.9*	0.7	/	/	28.7
c1ccc(Cn2nnc3c(Nc4ccc5c(c4)OCO5)nc(C4CC4)nc32)cc1	65.7*	/	/	?	-10.1	-9.8
Clc1ccc2scc(CN3CCCC3)c2c1	1.2	6.3	2.2	-6.8	-5.2	81.3*
C=CC1C2C(C)=CC(C3C(=O)N(C)C(=O)C32)N1Cc1ccc(OC)cc1 (configuration not stated)	/	/	-5.3	29.2[16.7 µM]	/	/
COc1ccc(CCC(C)Nc2ccc(F)c(F)c2)cc1 (configuration not stated)	-6.1	/	/	/	-14.2	-7.2
O=C(N/N=C/c1c[nH]c2ccc(Br)cc12)c1ccc2c(c1)OCO2	-10.0	-30.3*	-0.4	-29.1	3.4	-3.1
CCOC(=O)c1c(C)oc2ccc(NS(=O)(=O)c3cccs3)cc12	-3.5	-29.9*	-1.5	/	/	-18.3
CCCC#Cc1ccc2c(c1)O[C@@H](CN(C)C(=O)CC1CC1)[C@H](C)CN([C@H](C)CO)S2(=O)=O	/	-8.1	-3.1	-1.6[16.7 µM]	/	/
Cc1ccc(S(=O)(=O)N(C)C[C@@H]2Oc3ccc(NC(=O)Nc4ccc5c(c4)OCO5)cc3C(=O)N([C@H](C)CO)C[C@@H]2C)cc1	/	-1.3	-10.7	60.1*[16.7 µM]	/	/
CS(=O)(=O)c1ccc(Cl)c(NC(=O)CN2CCCC2c2ccc3c(c2)OCCCO3)c1 (configuration not stated)	1.3	/	-1.1	61.3*	-6.2	-13.1
O=C(Cc1ccc(Nc2nc3ccc(Br)cc3[nH]2)cc1)NCCc1cccs1	-1.6	-14.3	1.0	60.8*	-1.7	-6.2
C/C=C/c1ccc2c(c1)O[C@@H](CN(C)CC1CCCC1)[C@H](C)CN([C@H](C)CO)S2(=O)=O	/	-0.9	-3.1	-12.8[16.7 µM]	-4.3	/
CN1C(=O)c2cc(NS(=O)(=O)c3ccccc3F)ccc2OC[C@H]2O[C@H](CC(=O)NC3Cc4ccccc4C3)CC[C@H]21	/	-3.5	-3.9	21.9[16.7 µM]	-14.2	/
CCCCCCCCN1C(=O)[C@H](CC(=O)NCc2ccccc2)C[C@@]2(C(=O)OC)CC(C)(C)CC=C12	/	/	7.2	20.4	8.2	/
C#CCn1c(S(=O)(=O)Cc2ccc(F)cc2)nc(-c2ccccc2)c1-c1ccccc1	2.4	/	/	66.2*	-7.4	2.4
Cc1nc2sccn2c1-c1csc(NCc2ccccc2)n1	1.4	/	/	94.5*	0.4	8.9
COCc1[nH]nc2c1C(c1ccc(F)cc1)N(Cc1ccccc1)C2=O (configuration not stated)	/	-6.9	1.8	77.3*	6.3	/
O=C(Nc1ccncc1)c1ccc(Cl)c(S(=O)(=O)N2CCc3ccccc32)c1	-6.0	-44.5	-2.2	89.6*	/	5.8
Cc1nc2c(C)cccc2c(SC(=N)N)c1CC=C(Cl)Cl	-4.5	-20.9*	-2.2	5.7	1.0	2.3

Screens deposited in PubChem BioAssay by Broad Institute.
